# Most compounds without a hit are left out; they make up all but 2% or so of the library.
# PKD1 kinase inh – inhibitors of human PKD1 kinase, biochemical, fluorescence polarization. Serine/threonine-protein kinase D1 (Homo sapiens), Q15139. PKD1 kinase fluorescence polarization assay. inhibition, % (concentration not given with the values). 200,000 tested, 0.056% active. AID 797, 2007
# Target sequence (Q15139 whole entry, looked up): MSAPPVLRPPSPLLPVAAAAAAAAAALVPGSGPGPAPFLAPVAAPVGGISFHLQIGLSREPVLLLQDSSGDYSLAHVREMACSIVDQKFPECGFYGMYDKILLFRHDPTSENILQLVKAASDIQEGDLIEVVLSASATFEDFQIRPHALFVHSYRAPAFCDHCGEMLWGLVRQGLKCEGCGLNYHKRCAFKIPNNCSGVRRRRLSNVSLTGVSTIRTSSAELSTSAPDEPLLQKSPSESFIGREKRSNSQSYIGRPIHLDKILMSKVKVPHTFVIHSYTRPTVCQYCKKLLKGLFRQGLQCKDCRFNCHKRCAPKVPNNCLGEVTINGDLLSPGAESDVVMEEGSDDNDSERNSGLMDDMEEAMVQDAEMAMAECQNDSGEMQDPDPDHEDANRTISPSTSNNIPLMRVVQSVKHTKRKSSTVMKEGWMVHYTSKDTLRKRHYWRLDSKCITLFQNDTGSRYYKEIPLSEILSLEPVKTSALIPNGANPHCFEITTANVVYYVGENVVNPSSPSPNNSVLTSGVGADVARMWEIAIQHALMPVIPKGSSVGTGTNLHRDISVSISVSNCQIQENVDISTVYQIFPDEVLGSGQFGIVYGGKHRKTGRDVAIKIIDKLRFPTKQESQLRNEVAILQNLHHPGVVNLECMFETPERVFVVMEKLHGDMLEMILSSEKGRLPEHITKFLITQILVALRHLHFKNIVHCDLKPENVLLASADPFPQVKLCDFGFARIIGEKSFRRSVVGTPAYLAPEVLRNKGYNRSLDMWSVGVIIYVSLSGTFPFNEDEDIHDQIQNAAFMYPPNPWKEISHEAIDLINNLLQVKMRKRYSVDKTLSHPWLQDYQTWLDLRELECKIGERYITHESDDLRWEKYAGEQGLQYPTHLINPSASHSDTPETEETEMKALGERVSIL
# MEX-5 binding – MEX-5 zinc finger RNA-binding disruptors – biochemical, C. elegans, fluorescence polarization, MLPCN library, primary screen. Zinc finger protein mex-5 (Caenorhabditis elegans), Q9XUB2. MEX-5/FITC-TCR2 RNA binding; active compounds read low. activity score (negative = inhibition of binding), % at 10 µM. 300,000 tested, 0.38% active. AID 1832, 2009;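 active = inhibition past about -25% in most replicates, and total fluorescence under double the plate's negative control median, limit read from the data; inconclusive = replicates evenly split on the limit, or fluorescence at least double controls; inactive = too little inhibition in most replicates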
# Runt-SMMHC FRET – inhibitors of RUNX1 Runt–CBFb-SMMHC binding, primary screen, biochemical, FRET, Cerulean-Runt, Venus-CBFb-SMMHC, uHTS. Runt-related transcription factor 1 (Homo sapiens) + Core-binding factor subunit beta …. inhibition, % at 20 µM. Cerulean-Runt/Venus-CBFb-SMMHC FRET ratio 530/480, 1 h. 220,000 tested, 0.74% active;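 active = mean inhibition across duplicate retests at 20 µM reaching about 50%, limit read from the data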;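 also: inhibitors lower the FRET ratio by blocking Runt binding to CBFb-SMMHC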
# Runt-CBFb FRET – inhibitors of RUNX1 Runt–CBFb binding, primary screen, biochemical, FRET, Cerulean-Runt, Venus-CBFb, uHTS | Runt-related transcription factor 1 (Homo sapiens) + Core-binding factor subunit beta … | Cerulean-Runt/Venus-CBFb FRET ratio 530/480, 1 h | inhibition, % at 20 µM | 220,000 tested, 0.46% active | AID 1496, 2009;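 active = inhibition over about 50% at 20 µM in the single-dose screen, limit read from the data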
#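 Measured by: fluorescence energy transfer, 422 nm excitation, 530/480 nm emission; test system: Cerulean-tagged RUNX1 Runt domain (FRET donor) fusion protein; buffer or medium: Tris pH 7.5 buffer with BSA; compound: one dose, 20 µM compound, 1% DMSO; times: two 1 h room-temperature incubations shielded from light; benchmarks: unlabeled CBFb 5 µM, positive control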
# EBV gp42 block – Epstein-Barr virus gp42 inhibitors, primary screen, biochemical, uHTS, fluorescence polarization; Glycoprotein 42 (Epstein-Barr virus (strain AG876)), Q1HVG2; Fluorescence polarization binding assay, mP read-out; inhibition, % (tested at 21.74 µM); 220,000 tested, 0.42% active; AID 1085, 2008
# RanGTP-Imp inh – inhibitors of RanGTP-importin-beta interaction, primary screen, biochemical, FRET, CFP-Ran, YFP-importin-beta, homogeneous; cell-free CFP-Ran/YFP-importin-beta FRET ratio; inhibition, % (no concentration beside the values); Ran GTPase (GTP-bound) - importin-beta complex; 300,000 tested, 1.1% active; AID 2216, 2009;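 active = more than half of the replicate wells show a fall in the fluorescence ratio signal beyond about 16%, limit read from the data, passing the limit was not always enough; inconclusive = exactly half of the replicate wells pass the set limit; inactive = fewer than half of replicates pass the limit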
# Hits are given with their value; - = inactive; ? = inconclusive; . = not tested or not shown. Rule as the data show it, unless noted: active = inhibition above about 50%; inactive = the rest.
SMILES,PKD1 kinase inh,MEX-5 binding,Runt-SMMHC FRET,Runt-CBFb FRET,EBV gp42 block,RanGTP-Imp inh
O=C1SC(SCc2ccccc2)=N/C1=C\c1ccco1,-,-,-,-,-,-
Cc1ccc(-n2c(N)c(-c3nc4ccccc4n3C)sc2=S)cc1,-,-,-,-,-,28
Cn1c(/C(C#N)=C/c2ccc(O)cc2)nc2ccccc21,.,-,-,-,-,28
O=C(CCCC(=O)c1ccccc1)NCc1ccccc1,.,-,.,.,.,-
O=C(Nc1ccccc1F)c1coc(=O)c(Br)c1,-,-56,-,.,-,-
Cc1cc(C(N)=O)c2cc(Br)ccc2n1,-,-,-,-,-,27
CC(=O)c1cccc(OCc2cc(C(=O)N3C[C@@H](C)O[C@@H](C)C3)no2)c1,.,-,.,.,.,-
Oc1c(CN2CCCCC2)cc(Br)c2cccnc12,-,-,-,-,-,?
C=CCNC(=O)C(C#N)c1nc2ccccc2nc1N1CCCCCC1 (stereo not drawn),-,-,65,-,-,74
COc1ccccc1N1CCN(CCN2C(=O)C3CCCN3C2=O)CC1 (stereo not drawn),.,-,.,.,.,-
CC1CN(S(=O)(=O)c2cccc(C(=O)OCc3cc(=O)oc4cc(O)ccc34)c2)CC(C)O1 (stereo not drawn),-,-,-,-,.,-
CNC(=O)Nc1ccccc1C(=O)Nc1ccccc1,.,-,-,-,-,-
Cc1cccc2sc(NNC(=O)c3cc(=O)c4ccccc4o3)nc12,-,-79,-,-,-,-
COc1cc(OC)cc(C(=O)N[C@H](C(=O)NCc2ccccc2)C(C)C)c1,.,-,.,.,.,-
O=c1[nH]c(Nc2ccccc2)cc2ccccc12,-,-,-,-,71.7,42.9
COc1ccccc1S(=O)(=O)Cc1ccc(C(=O)NCc2ccccc2)o1,.,-,.,.,.,-
COc1ccc(Cn2c3ccc(OC)cc3c3nc4ccccc4nc32)cc1,-,-39,-,-,67,-
CCn1c(=O)cc(SCC(=O)Nc2ccc(Cl)cc2)c2ccccc21,-,-,-,-,-,63.5
Cc1ccc2nc(NCCCN3CCOCC3)c(C=NCCCN3CCOCC3)c(=O)n2c1,-,-,66.3,76.2,-,39.2
O=C(O)c1cc(N/N=C/C=C/c2ccccc2)ccc1Cl,-,-,87,-,-,-
CC(=O)c1ccc([N+](=O)[O-])c(CS(=O)(=O)c2ccccc2)c1,.,-,.,.,.,-
Cc1ccc(C=Nc2cccnc2N)cc1,-,-,-,-,-,-
COc1ccc(Cc2nc3ccccc3n2C)cc1,-,-,-,.,-,-
Cc1cccc(OCC(=O)Nc2ccc3oc(=O)ccc3c2)c1,.,-,.,.,.,-
CCCCCCOC(=O)C(C#N)c1nc2ccccc2nc1N1CCN(C)CC1 (stereo not drawn),-,-,-,-,-,23
SMILES,PKD1 kinase inh,MEX-5 binding,Runt-SMMHC FRET,Runt-CBFb FRET,EBV gp42 block,RanGTP-Imp inh
O=C(CN(CCc1ccccc1)S(=O)(=O)c1ccc(Cl)cc1)N/N=C/c1ccccc1C(=O)O,-,-,-,-,-,20
CC1CCCCC1NC(=O)CN1C(=O)c2cccc(N)c2C1=O (stereo not drawn),-,-,86,-,79,-
CCn1c(SCC(=O)NCC2CCCO2)nnc1-c1ccc(Cl)cc1 (stereo not drawn),-,-,-,-,-,26
CCCn1nc(Oc2nc(N(C)C)nc(N(C)C)n2)ccc1=O,-,-,.,.,-,?
Cc1ccccc1-n1c2nc(=O)n(C)c(=O)c-2cc2ccccc21,.,-,81,-,-,136
COc1ccc(/C=C2\N=C(c3ccccc3)N(c3ccc(C(=O)O)cc3)C2=O)cc1OC,.,-,-,-,-,26
CCc1c(C)nc2ccc(Br)cc2c1SCCC#N,-,-,-,-,-,-
CC(/C=N/NC(=O)c1ccc(Cn2cc([N+](=O)[O-])cn2)o1)=C\c1ccccc1,.,-,.,.,.,-
COC(=O)C1=CN(C2CC2)C=C(C(=O)OC)C1c1ccccc1OC,-,-,-,105,-,32
